# TNAP act DEA – activates human TNAP at intermediate phosphate acceptor concentration; P05186; purified TNAP, CDP-star luminescence, 100 mM DEA, 30 min; active compounds read high; scale: 0 levamisole-inhibited, 1 vehicle-only enzyme; activation factor at 20 µM; 64,000 tested, under 10 active;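 active = activation factor of at least 2 at 20 µM, relative to controls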
# AP ELISA ortho – alternative pathway complement inhibition, orthogonal assay; inhibition, % at 5 µM; 62,000 compounds, 0.08% hits; AID 1235; Human serum alternative complement pathway, LPS-coated ELISA, C3 deposition; tested in compound mixtures;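 active = inhibition above 30% in each of the two pooled mixtures holding the compound, so the lower value exceeds 30%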;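 also: 0% = serum in Mg-EGTA without compound and 100% = EDTA serum blank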
#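 Assay system: Human serum alternative complement pathway, C3 deposition on LPS-coated wells | Incubation: 1 h serum-compound exposure at 37 °C | Doses: 5 µM per compound in ten-compound mixtures | Read-out: Percent inhibition | Technique: ELISA with HRP anti-human C3 antibody, TMB substrate, absorbance 450 nm | Replication: Two pool placements per compound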
# E coli RNAP – inhibitors of Escherichia coli RNA polymerase; P0A8V2; E. coli RNA polymerase, fluorescence transcription assay; inhibition, %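 (tested at 10 µM)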; 62,000 compounds, 0.2% hits; in the data active = inhibition above about 20%;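 also: 0% = enzyme without compound and 100% = no enzyme blank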
# SF-1 act – activates the human nuclear receptor SF-1; Q13285; CHO-K1 Gal4-SF-1 LBD luciferase reporter; % increase over DMSO SF-1-specific signal; activation, % at 10 µM; 65,000 compounds, 1.9% hits; AID 522;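 active = activation above the mean activation of all tested compounds plus 3 SD, cut at about 50% in these data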
#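 Material: Gal4–SF-1 LBD one-hybrid luciferase reporter in CHO-K1 cells | Amount: 4,000 cells per well | Compound dosing: 10 µM single point, 1% DMSO | Schedule: 20 h compound treatment, 37 °C | Measured by: SteadyLite luciferase luminescence | Evaluation: Percent activation versus DMSO | Control set: DMSO-treated SF-1-transfected cells as negative, DMSO-treated mock-transfected cells lacking SF-1 as background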
# MT1-MMP txn act – MT1-MMP promoter transcription activation; HT1080 MT1-MMP promoter luciferase reporter, luminescence, overnight; active compounds read high; activation factor at 10 µM; 86,000 compounds, 0.16% hits;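 active = activation factor of at least 2 for MT1-MMP transcription at 10 µM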
# RORa activator – activators of human nuclear receptor RORA; 65,000 compounds, 1.5% hits; P35398; CHO-K1 Gal4-RORA LBD luciferase reporter, luminescence; percent increase over mock-subtracted basal signal; activation, % at 10 µM;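 active = activation above the mean of all tested compounds plus 3 SD, cut at about 49% in these data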;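 also: 0% = DMSO-treated RORA cells and 100% = added signal equal to DMSO minus mock-transfected cells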
# Target sequence (P35398 whole entry, looked up, the tested form may be a part): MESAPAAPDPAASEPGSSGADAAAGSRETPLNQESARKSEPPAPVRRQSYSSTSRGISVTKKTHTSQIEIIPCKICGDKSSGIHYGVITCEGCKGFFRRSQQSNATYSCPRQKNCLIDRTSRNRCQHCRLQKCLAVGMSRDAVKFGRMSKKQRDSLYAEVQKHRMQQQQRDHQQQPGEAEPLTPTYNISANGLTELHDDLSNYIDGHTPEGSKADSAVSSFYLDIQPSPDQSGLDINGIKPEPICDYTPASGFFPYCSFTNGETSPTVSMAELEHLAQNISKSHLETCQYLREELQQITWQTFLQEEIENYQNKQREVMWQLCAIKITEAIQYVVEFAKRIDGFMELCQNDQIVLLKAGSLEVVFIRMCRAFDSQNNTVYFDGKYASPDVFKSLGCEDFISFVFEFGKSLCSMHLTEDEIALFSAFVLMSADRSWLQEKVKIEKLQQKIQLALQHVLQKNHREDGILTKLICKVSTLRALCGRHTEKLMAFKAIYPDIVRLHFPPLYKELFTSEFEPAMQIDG
# The depositor's hits bear a star; · = no result shown. Sampled rows, rich in hits. Any-hit rate of the full collection: about 2.2%.
SMILES,TNAP act DEA,AP ELISA ortho,E coli RNAP,SF-1 act,MT1-MMP txn act,RORa activator
Cc1ccc2nc(NCc3ccccc3)[nH]c2c1,1,·,·,68*,0.7,37
O=C(Nc1ncc(Cc2ccccc2)s1)c1cccs1,0.9,27,1,39,1.9,43
O=C(Nc1cccc(F)c1)Nc1ccccn1,0.9,19,1,62*,·,61*
Cc1cc(C(=O)Nc2nc3ccc(S(C)(=O)=O)cc3s2)c(C)o1,1,-8,-9,50*,1,89*
Cc1cc(C(=O)Nc2ccccn2)cs1,0.9,4,4,62*,0.7,56*
NCC#CC(CCc1ccccc1)OCc1ccccc1 (stereo not drawn),·,·,·,·,1.1,·
Cc1nc(SCC(=O)c2cccs2)c2oc3ccccc3c2n1,·,·,·,·,1.2,·
CCC(C)(C)n1c(=O)[nH]c2c(c1=O)CCC2,0.9,19,2,-3,1,-5
Cc1c(C(=O)NCc2cccnc2)sc2nc(-c3ccc(F)cc3)cn12,0.9,1,7,-1,1.2,44
CC(=O)c1oc2ccccc2c1N,0.9,5,1,11,1.1,-8
COc1ccc(C2c3c(oc4ccc(F)cc4c3=O)C(=O)N2CCN2CCOCC2)cc1OC (stereo not drawn),1.1,8,3,-12,1,0
Cn1c(CSCc2ccc(F)cc2)nnc1SCC(=O)Nc1nccs1,0.9,12,9,-10,1,8
O=C(Nc1ccccn1)c1ccc(NC(=O)c2ccco2)cc1,0.9,19,3,60*,1.2,71*
CCOC(=O)c1ccc(NC(=O)CN(Cc2ccc(Cl)cc2)S(C)(=O)=O)cc1,·,·,·,·,1.2,·
O=C(NCc1ccco1)c1cc(-c2ccc3c(c2)OCO3)on1,1,3,10,43,1.7,51*
CCSc1nnc2c(n1)[nH]c1c(C)cccc12,0.8,-1,10,40,1.6,64*
CCCCOC(=O)Nc1ccc2c(C)cc(=O)oc2c1,·,·,·,·,1.9,·
CCC(CO)Nc1ncnc2c1cnn2-c1ccc(Cl)cc1 (stereo not drawn),0.9,12,6,35,0.6,28
CC(C)c1ccc2oc(=O)cc(CN3CCN(c4ccc(F)cc4)CC3)c2c1,0.9,40*,8,-2,1.1,-1
Nc1nc2ccc(C(=O)Nc3ccccc3)cc2s1,1,4,13,90*,1.9,62*
O=C(Nc1ccc2c(c1)OCO2)OCc1ccccc1,0.9,5,7,18,0.9,12
Cc1nc2sc(C(c3ccccc3)N3CCN(C)CC3)c(O)n2n1 (stereo not drawn),0.9,17,1,5,1,12
O=C(CCSc1nnnn1-c1ccccc1)N1CCOCC1,0.9,5,1,6,1.3,2
COC(=O)c1ccc(C(NC(=O)OCc2ccccc2)/C(I)=C/[C@@H](C)C(=O)NCc2cc(C)n(C)n2)cc1 (stereo partly drawn),·,·,·,·,1.1,·
Fc1ccccc1CSc1nc2ncccc2[nH]1,0.8,13,5,51*,1.3,34
SMILES,TNAP act DEA,AP ELISA ortho,E coli RNAP,SF-1 act,MT1-MMP txn act,RORa activator
COC(=O)c1sc2nc(-c3ccco3)ccc2c1N,1,-8,6,66*,1,26
C=CCSc1n[nH]c(-c2ccc(OCCC)cc2)n1,0.8,-4,-4,55*,1.1,62*
c1ccc2c(-c3nnc(SCc4cn5ccccc5n4)o3)c[nH]c2c1,·,·,·,·,1,·
COc1ccc2nc(NC(=O)c3cccc(OCc4c(C)noc4C)c3)sc2c1,0.9,2,3,36,0.6,86*
c1ccc(C2[C@H]3CN(CC4CCCCC4)[C@H](c4ccccc4)C34CC2(c2cccnc2)C4)cc1 (stereo partly drawn),·,·,·,·,1,·
COc1ccc(OC)c(C(C)NC(=O)c2ccco2)c1 (stereo not drawn),1,18,0,14,1.4,11
Cc1sc(NC(=O)c2ccco2)nc1-c1ccccc1,·,·,·,·,1.4,·
Cc1cccc(NC(=O)c2cnc3sccn3c2=O)c1C,0.9,13,6,45,1.5,74*
COc1cc(C)c(C(C)C)cc1S(=O)(=O)NCCCn1ccnc1,1,-5,-5,-10,1.1,13
COc1ccc(OC)c(N2C(=O)[C@@H]3C(c4ccccc4Cl)=NO[C@@H]3C2=O)c1,0.9,6,5,-9,1,11
O=C(Nc1ccc(Br)cn1)c1ccc2nccnc2c1,0.9,9,2,69*,1.8,44
CC(=O)Nc1sc2c(c1C#N)CCCCC2,0.8,-1,22*,10,1.2,-5
CC(=O)c1c(C)[nH]c(C(=O)Nc2ccc3c(c2)OCCO3)c1C,0.9,9,-4,61*,0.9,9
CCOc1cc(C(=O)Nc2ccc3c(c2)OCO3)ccc1OC(F)F,0.9,7,6,15,1.1,21
NC(=O)c1ccccc1N/C=C/C(=O)c1ccc(F)cc1,·,·,·,·,1.1,·
Cc1occc1C(=O)Nc1cccc2ccccc12,0.8,9,0,74*,0.8,28
CSc1ccc(-c2nnn(Cc3ccccn3)n2)cc1,0.9,12,6,57*,2*,56*
Cc1cc(C)n(C(=O)C(C)N2C(=O)c3ccccc3C2=O)n1 (stereo not drawn),0.9,8,-1,-9,1.1,-4
Cc1ccccc1C(=O)Nc1ccc(Cl)cn1,0.9,4,12,19,1.4,56*
CCOC(=O)N1CCC(N2Cc3cccc(C(=O)Nc4ccc(OC)c(OC)c4)c3C2=O)CC1,0.9,6,5,54*,1.1,19
Cc1ccc2nc(NC(=O)c3ccc(Cl)s3)sc2c1,0.9,7,6,54*,1.1,86*
COC(=O)c1ccccc1NC(=O)CN(c1ccc(OC)cc1)S(C)(=O)=O,·,·,·,·,1.3,·
Cc1nn(Cc2ccc(C(=O)Nc3ccc(Br)c4cccnc34)o2)c(C)c1Br,·,·,·,·,1.3,·
CC(C)CCN1C(=O)c2ccc(C(=O)NCC3CCCO3)cc2C1=O (stereo not drawn),0.9,16,-10,7,1.1,-4
CSc1n[nH]c(NCc2ccc(C)cc2)n1,·,·,·,·,1.5,·
Cc1ccc(C(=O)/C=C/Nc2ccccc2C(N)=O)o1,0.9,7,5,63*,0.9,34
O=C(Nc1cnc2ccccc2c1)c1ccncc1,0.9,4,4,30,1.1,74*
O=C(Nc1nnc(SCc2ccccc2)s1)c1cccs1,1,11,10,47,1.1,34
